Measured values: ChEMBL document CHEMBL1132110, “Design and fast synthesis of C-terminal duplicated potent C(2)-symmetric P1/P1'-modified HIV-1 protease inhibitors” (J Med Chem, 1999)

How the values were obtained:
MT4 [1] = assay: The anti-HIV activity was evaluated in MT-4 cells using colorimetric XTT assay. MT-4 cells were infected with HIV-1,IIb (in vitro); assay type: functional; settings: Homo sapiens, read-out: ED50 (the source's name)
Summary of the method: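 MT4 cells (2 × 10⁴ per well) infected with HIV-1 IIIB at 10–50 TCID50/well. Compounds came from 10 mg/mL DMSO stocks, diluted in medium and added to the cells. Viability was read by XTT after 6 days to monitor the cytopathic effect, and the 50% effective dose (ED50) was determined.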

[2] = target: Human immunodeficiency virus type 1 protease (Human immunodeficiency virus 1, UniProt Q72874); assay: Inhibitory activity against HIV-1 protease expressed in Escherichia coli
MT4 [3] = assay: The anti-HIV activity in the presence of MT-4 cells infected mutants HIV-1:M46I,V82F,[…]; assay type: functional; settings: Homo sapiens, read-out: ED50 (the source's name)
Summary of the method: (§1)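 MT4 cells (2 × 10⁴/well) infected with ritonavir-selected mutant HIV-1 (10–50 TCID₅₀/well). Mutants came from passaging cell-free virus under stepwise-increased ritonavir, then one passage without drug; protease gene sequenced. Compounds from 10 mg/mL DMSO stocks diluted in medium. Viability read by XTT after 6 days; ED50 taken as 50% dose.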

MT4 [4] = assay: The anti-HIV activity in the presence of MT-4 cells infected mutants HIV-1:V32I,M46I,V82A.; assay type: functional; settings: Homo sapiens, read-out: ED50 (the source's name); summary of the method: as §1
MT4 [5] = assay: The anti-HIV activity in the presence of human serum(hs) performed in MT-4 cells with AB+ serum.; assay type: functional; settings: read-out: ED50 (the source's name)
Summary of the method: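 MT4 cells infected with HIV-1 IIIB. Compounds diluted in human AB+ serum were added after 1 h of virus adsorption. Final medium held 50% human serum plus 10% fetal calf serum. Viral replication was read after 6 days as HIV p24 antigen, and the ED50 was derived.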

MT4 [6] = assay: The anti-HIV activity in the presence of human serum(hs) performed in MT-4 cells iwith AB+ serum.; assay type: functional; settings: read-out: ED50 (the source's name)
Summary of the method: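 MT4 cells infected with HIV-1 IIIB; compounds diluted in human AB+ serum and added after 1 h virus adsorption, final medium 50% human serum plus 10% fetal calf serum. Viral replication measured after 6 days as HIV p24 antigen; ED50 derived.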

Compound | EC50 (MT4 [1]) | Ki [2] | EC50 (MT4 [3]) | EC50 (MT4 [4]) | EC50 (MT4 [5]) | EC50 (MT4 [6])
CNC(=O)[C@@H](NC(=O)[C@H](OCc1ccc(CCc2ccccc2)cc1)[C@H](O)[C@@H](O)[C@@H](OCc1ccc(CCc2ccccc2)cc1)C(=O)N[C@H](C(=O)NC)C(C)C)C(C)C | 2100 nM | 3.8 nM |  |  |  | 
CNC(=O)[C@@H](NC(=O)[C@H](OCc1ccc(Br)cc1)[C@H](O)[C@@H](O)[C@@H](OCc1ccc(Br)cc1)C(=O)N[C@H](C(=O)NC)C(C)C)C(C)C | 800 nM | 0.3 nM | 1000 nM | 1200 nM | 2100 nM | 
CNC(=O)[C@@H](NC(=O)[C@H](OCc1ccc(-c2cccnc2)cc1)[C@H](O)[C@@H](O)[C@@H](OCc1ccc(-c2cccnc2)cc1)C(=O)N[C@H](C(=O)NC)C(C)C)C(C)C | 2500 nM | 0.3 nM | > 3000 nM | > 3000 nM | 20000 nM | 
CNC(=O)[C@@H](NC(=O)[C@H](OCc1ccc(-c2ccccc2)cc1)[C@H](O)[C@@H](O)[C@@H](OCc1ccc(-c2ccccc2)cc1)C(=O)N[C@H](C(=O)NC)C(C)C)C(C)C | 40 nM | 0.7 nM | 700 nM | 400 nM | 800 nM | 
CNC(=O)[C@@H](NC(=O)[C@H](OCc1ccc(-c2cccc([N+](=O)[O-])c2)cc1)[C@H](O)[C@@H](O)[C@@H](OCc1ccc(-c2cccc([N+](=O)[O-])c2)cc1)C(=O)N[C@H](C(=O)NC)C(C)C)C(C)C | 50 nM | 1.4 nM | 40 nM | 1100 nM | 1100 nM | 
CNC(=O)[C@@H](NC(=O)[C@H](OCc1ccc(/C=C/C(=O)OC)cc1)[C@H](O)[C@@H](O)[C@@H](OCc1ccc(/C=C/C(=O)OC)cc1)C(=O)N[C@H](C(=O)NC)C(C)C)C(C)C | 800 nM | 0.09 nM |  |  | 5700 nM | 
CNC(=O)[C@@H](NC(=O)[C@H](OCc1ccc(-c2ccccn2)cc1)[C@H](O)[C@@H](O)[C@@H](OCc1ccc(-c2ccccn2)cc1)C(=O)N[C@H](C(=O)NC)C(C)C)C(C)C | 800 nM | 0.6 nM |  |  | 3600 nM | 
CNC(=O)[C@@H](NC(=O)[C@H](OCc1ccccc1)[C@H](O)[C@@H](O)[C@@H](OCc1ccccc1)C(=O)N[C@H](C(=O)NC)C(C)C)C(C)C | 1500 nM |  | 20000 nM |  |  | 20000 nM
CNC(=O)[C@@H](NC(=O)[C@H](OCc1ccc(-c2ccsc2)cc1)[C@H](O)[C@@H](O)[C@@H](OCc1ccc(-c2ccsc2)cc1)C(=O)N[C@H](C(=O)NC)C(C)C)C(C)C | 40 nM |  | 200 nM | 300 nM | 800 nM | 
CNC(=O)[C@@H](NC(=O)[C@H](OCc1ccc(-c2cccs2)cc1)[C@H](O)[C@@H](O)[C@@H](OCc1ccc(-c2cccs2)cc1)C(=O)N[C@H](C(=O)NC)C(C)C)C(C)C | 40 nM | 1.2 nM | 200 nM | 300 nM | 1000 nM | 
CNC(=O)[C@@H](NC(=O)[C@H](OCc1ccc(-c2nccs2)cc1)[C@H](O)[C@@H](O)[C@@H](OCc1ccc(-c2nccs2)cc1)C(=O)N[C@H](C(=O)NC)C(C)C)C(C)C | 300 nM | 0.6 nM | > 3000 nM | > 3000 nM | 400 nM | 
CNC(=O)[C@@H](NC(=O)[C@H](OCc1ccc(C2=C(O)C(=O)CCC2)cc1)[C@H](O)[C@@H](O)[C@@H](OCc1ccc(C2=C(O)C(=O)CCC2)cc1)C(=O)N[C@H](C(=O)NC)C(C)C)C(C)C | 3700 nM | 0.3 nM |  |  | 20000 nM | 
